G6PDH CS: counter-screen for G6PDH assay hits: L. mesenteroides G6PDH inhibition | Purified L. mesenteroides G6PDH, diaphorase/resazurin coupled fluorescence, 45 min | inhibition, % at 5 µM | 200,000 tested, 0.12% active
Diaph act CS: counter-screen for diaphorase-based assays: diaphorase activators and chemical reducers. Diaphorase/resazurin coupled assay, resorufin fluorescence, 16 min; hits give high values; 1 = vehicle wells, 0 = NADH-free wells. activation factor at 20 µM. 190,000 tested, 0.005% active. AID 1229;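 active = diaphorase activity raised at least twofold by the compound at 20 µM; inactive = activation factor below 2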
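Test system: Clostridium kluyveri diaphorase, purified enzyme. Buffer or medium: 50 mM HEPES pH 7.4 buffer plus MgCl2 and Tween 20. Also added: 0.114 mM NADH and 0.1 mM resazurin, final amounts. Dosing: compound 20 µM once, DMSO 1%. Schedule: 16 min enzyme reaction, ambient temperature. Detection: fluorescence of resorufin, 544 nm excitation, 590 nm emission.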
DTT redox prof: compounds producing H2O2 with reducing agent – biochemical, NIH compound library profiling, artefact control for MLSCN library redox annotation, primary screen | 200,000 tested, 0.03% active | activation, % at 10 µM | AID 878 | DTT-dependent redox cycling H2O2, phenol red/HRP absorbance; 100% = 100 µM peroxide control, 0% = buffer;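 active = activation of at least 50% relative to the plate's high and low controls in the primary single-dose screen; inactive = activation below 50%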;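 note: compound incubated with DTT at 0.8 mM final as the reducing agent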
L major viab: inhibitors of Leishmania major promastigote growth; AID 1063; Leishmania major promastigotes, resazurin fluorescence viability; inhibition, % at 10 µM; 200,000 tested, 9% active;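 note: promastigotes grown with compound for 44 hours at 28 °C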
PfG6PD inh: PfG6PD (Plasmodium falciparum) enzyme inhibition; PfGluPho enzyme, NADPH resazurin-diaphorase fluorescence; inhibition, % at 20 µM; 350,000 tested, 0.78% active;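 active = inhibition reaching at least a set limit at 20 µM in the primary screen, cut at about 59% in these data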;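 note: 0% = DMSO wells with substrate and 100% = DMSO wells lacking glucose-6-phosphate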
Diaph inh CS: counter-screen for diaphorase-based assays: diaphorase inhibitors and chemical oxidizers; diaphorase resazurin-to-resorufin fluorescence, NADH, 16 min; bacterial (C. kluyveri) enzyme, not human; inhibition, % at 20 µM; 190,000 tested, 0.69% active;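 active = primary screen inhibition at 20 µM above a set limit, cut at about 50% in these data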;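 note: plate controls were DMSO with full reaction for no effect and wells lacking NADH for full effect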
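Assay system: diaphorase enzyme from Clostridium kluyveri; Input: enzyme working solution with 0.14 U/mL diaphorase; Timing: 16 min at room temperature; Technique: resorufin fluorescence, excitation 544 nm, emission 590 nm; Benchmarks: positive control minus NADH, DMSO neutral control.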
An asterisk follows results filed as active; . = no result given. Shown is part of a subset that was picked to be rich in hits. Cut-off read from the data, not from the text of the source, unless noted: active = inhibition above about 50%; inactive = the rest.

SMILES	G6PDH CS	Diaph act CS	DTT redox prof	L major viab	PfG6PD inh	Diaph inh CS
CCN(CCCNC(=O)CC(C(=O)N1CCc2ccccc21)n1ccnc1)c1ccccc1 (centres undefined)	11.0	0.8	1.1	99.9*	8.3	16.7
CC(=O)n1cc([C@@H]2C=C(C(=O)N3CCOCC3)O[C@H](OCc3ccc(CO)cc3)C2)c2ccccc21	22.3	0.6	0.8	23.3	4.7	37.8
CCOC(=O)C1(Cc2cccc(Cl)c2)CCCN(C2CCN(C(C)=O)CC2)C1 (centres undefined)	13.1	1.2	-0.3	83.2*	16.3	-17.0
O=C(CN1C(=O)NC2(CCCCCC2)C1=O)c1ccc(Cl)cc1	.	.	.	.	-8.8	.
C=CCNCCCCOc1ccc(OCC)cc1	-2.9	0.9	0.0	100.1*	2.1	10.2
Cc1ccc(CN2CCC(c3cc(-c4cccs4)n[nH]3)CC2)cc1	-2.3	1	-0.2	94.1*	18.6	-1.5
CC1CC(C)(C)NC(=S)N1CCCC(=O)Nc1ccc(Br)cc1 (centres undefined)	1.5	0.9	0.7	6.2	-9.8	5.9
COc1cc(OC)cc(C(=O)N[C@H](C(=O)NC23CC4CC(CC(C4)C2)C3)C(C)C)c1	-5.1	0.9	0.2	64.3*	-10.9	13.2
C/C(=C\C(=O)c1cccnc1)Nc1ccc(O)cc1	10.5	0.6	-0.5	99.1*	20.4	38.4
C=CCNCCCOc1ccc(C(C)(C)c2ccccc2)cc1	2.4	0.9	0.1	99.7*	4.9	8.1
CC(C)[C@H](NS(=O)(=O)c1ccccc1)C(=O)Nc1ccccc1N1CCOCC1	.	.	.	.	3.9	.
Cc1oc(C)c2c(=O)ccc3c(c12)OC(N)=C(C#N)C3c1ccc(F)cc1 (centres undefined)	10.0	0.8	-0.7	60.0*	0.5	16.6
COc1ccc(Cl)cc1NC(=O)c1[nH]nc(OC)c1[N+](=O)[O-]	17.5	1	-1.1	53.4*	-3.7	-0.1
Cc1cc(NC(=O)CSc2ncnc3sccc23)no1	4.4	0.9	-1.2	-5.1	-11.5	9.7
O=C(c1n[nH]c2ccccc12)N1CCN(S(=O)(=O)c2ccc3ccccc3c2)CC1	7.7	1	-0.7	55.1*	-3.5	1.9
CSc1ncccc1C(=O)N1CCCC(N2CCN(c3ccccc3F)CC2)C1 (centres undefined)	.	.	.	.	-10.5	.
N#Cc1ccc(/C=C/C(=O)c2cccnc2)cc1	2.5	0.9	-1.5	100.5*	7.9	5.1
Cc1oc2cc(O)ccc2c(=O)c1Oc1ccccc1	-0.5	1	0.1	-1.4	-30.5	4.8
CC(C)CC(=O)Nc1ccc(Oc2ccc3c(c2)C(=O)NC3=O)cc1	.	.	.	.	0.0	.
CC(=O)NCCn1c(SCC(=O)NCCC2=CCCCC2)nc2ccccc2c1=O	3.0	1	0.3	4.0	-13.8	4.0
S=C(Nc1ccccc1)N1CCN(C2CCCCC2)CC1	1.5	0.9	0.0	88.3*	0.4	7.3
CSCCC(NC(=O)COc1ccccc1)C(=O)OCC(=O)c1ccccc1 (centres undefined)	.	.	.	.	11.1	.
CC(C)(C)n1nnnc1C(c1ccc(C#N)cc1)N1CCCC2(CCCCC2)C1 (centres undefined)	-2.0	0.9	-0.6	78.3*	-1.8	13.4
Cn1cc(-c2ccccc2C(N)=O)c(=O)c2cc(Cl)ccc21	1.1	1	-0.3	72.6*	12.8	4.3
Cc1cc(N/N=C/c2ccc(F)cc2)nc(NCc2ccccc2)n1	.	.	.	.	18.8	.
SMILES	G6PDH CS	Diaph act CS	DTT redox prof	L major viab	PfG6PD inh	Diaph inh CS
Cn1c(/C(C#N)=C/c2cccc(O)c2)nc2ccccc21	13.9	1	-1.0	89.2*	-17.6	3.9
O=C(Nc1ccc(Br)cc1)c1ccc(Br)c(S(=O)(=O)Nc2cccnc2)c1	-0.7	1	-0.4	72.7*	-32.4	4.0
c1ccc(-c2nc(NCCCn3ccnc3)c3ccccc3n2)cc1	0.6	1.1	-0.5	53.8*	12.1	-14.5
Cc1ccc(O)c(C(=O)c2cnc3c(c2)CN(C)C(=O)N3)c1	8.1	1	-1.1	47.4	5.1	0.0
O=C(CC(C(=O)N1CCc2ccccc21)n1ccnc1)NCc1cccnc1 (centres undefined)	3.5	1	1.2	-3.0	-12.0	1.6
Cc1ccc(NC(=S)c2nc3ccccc3[nH]2)c(C)c1	-2.1	0.9	0.4	86.9*	7.9	11.0
CCOc1ccc(C(c2c(NC(=O)c3ccccc3)sc(C)c2C)N2CCN(CCO)CC2)cc1 (centres undefined)	12.9	0.9	-0.6	44.6	-1.3	12.3
COc1ccc(COC(=O)c2sc3nc4n(c(=O)c3c2C)CCC4)cc1	.	.	.	.	-11.8	.
COC(=O)c1cc(CNC(=O)c2cccc(Cl)c2Cl)ccc1OC	3.6	0.9	0.2	53.4*	.	11.6
COc1cc(/C=N/NC(=O)C(Cc2c[nH]c3ccccc23)NC(=O)OCC(C)C)cc([N+](=O)[O-])c1O (centres undefined)	-14.7	0.8	-0.6	23.5	-2.4	18.0
COc1ccccc1/C=N\N=C(\N)c1ccccn1	-3.1	0.9	-0.2	10.4	1.7	9.4
CC1=C(NCCc2ccccc2)CCC1=O	6.2	0.8	-0.1	63.8*	7.1	15.1
CCOC(=O)C1=C(C)OC(=Cc2ccccc2)C1=O	.	.	.	.	3.3	.
CCOC(=O)CC(NC(=O)Cn1nnc(-c2ccccc2Cl)n1)c1ccc(OC)cc1 (centres undefined)	3.7	0.9	-0.4	20.0	-12.8	7.0
COc1ccc(N(C(=O)c2ccco2)C(C(=O)NC2CCCC2)c2ccc(N(C)C)cc2)cc1 (centres undefined)	-4.4	0.8	0.3	54.1*	8.2	15.4
CNS(=O)(=O)c1ccc(Cl)nc1	-4.3	1.1	-0.1	0.4	0.2	-9.6
Cc1ccc(-c2nn(C)c(=O)c3ccccc23)cc1S(=O)(=O)NCCN1CCOCC1	-21.4	0.9	2.3	64.8*	-1.0	11.2
CCN(Cc1ccccc1)S(=O)(=O)c1ccc(C(=O)Nc2nnc(-c3ccccc3OC)o2)cc1	3.1	1.1	0.1	98.5*	-39.9	-10.2
CCn1cc(C(=O)Nc2ncccc2O)c(=O)c2cc(F)c(N3CCN(C(=O)c4ccco4)CC3)cc21	.	.	.	.	3.5	.
CCOc1cccc(CNCCO)c1OCc1ccc(Cl)cc1Cl	0.9	1	-0.2	16.0	5.9	2.1
COc1cc2c(c3oc(-c4ccccc4)cc(=O)c13)C=CC(C)(C)O2	23.1	0.2	0.7	42.0	32.8	81.8*
COCCCNCCCOc1ccc(C(C)(C)c2ccccc2)cc1	9.7	0.8	.	99.2*	-5.3	20.3
COc1ccc(NC(=O)CSc2nc(N)c3cc4c(nc3n2)CCCC4)c(OC)c1	-2.9	0.9	-2.8	3.4	-3.3	7.4
Cc1ccc(C(=O)N2CCN(S(=O)(=O)c3ccccc3)CC2)s1	.	.	.	.	-5.9	.
